Test results from ChEMBL document CHEMBL1157592, “Design, synthesis and antimicrobial properties of non-hemolytic cationic alpha-cyclopeptoids” (Bioorg Med Chem, 2010).
Converted amounts (≈) assume the structure as drawn. The source made the active and inactive calls. No cut-off for these calls is given here. Square brackets hold non-standard residues; d marks the D form. Peptide text beside a SMILES is read from it. Nphe = O=C(O)CNCc1ccccc1; Nlys = NCCCCNCC(=O)O

How the values were obtained:
Debaryomyces hansenii = test: Antimicrobial activity against Candida famata SA550 after 48 hrs by broth microdilution method; type: functional; conditions: SA550, 48 h
How it was run: (§1)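 Fungi grown on Sabouraud agar at 30 °C for 48 h, suspended in PBS, turbidity read at 600 nm and adjusted in RPMI-1640. Twofold serial dilutions made in RPMI-1640, inoculum ~5 × 10⁴ cells/mL, incubated 30 °C for 48 h. MIC is the lowest concentration giving complete inhibition of visible growth, following NCCLS broth microdilution guidelines.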

Staphylococcus aureus [1] = test: Antimicrobial activity against Staphylococcus aureus ATCC 25923 after 18 hrs by broth microdilution method; type: functional; conditions: ATCC 25923, 18 h
How it was run: (§2)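 Strains grown at 37 °C in Mueller–Hinton broth and tested in logarithmic phase. Twofold serial dilutions made in MH broth, inoculum ~2.5 × 10⁵ cells/mL, incubated overnight (18 h) at 37 °C. MIC is the lowest concentration giving complete inhibition of visible growth, following NCCLS broth microdilution guidelines.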

Candida albicans [2] = test: Antimicrobial activity against Candida albicans ATCC 90029 after 48 hrs by broth microdilution method; type: functional; conditions: ATCC 90029, 48 h; how it was run: as §1
Candida albicans [3] = test: Antimicrobial activity against Candida albicans L21 after 48 hrs by broth microdilution method; type: functional; conditions: L21, 48 h; how it was run: as §1
Cryptococcus neoformans [4] = test: Antimicrobial activity against Cryptococcus neoformans L1 after 48 hrs by broth microdilution method; type: functional; conditions: L1, 48 h; how it was run: as §1
Cryptococcus neoformans [5] = test: Antimicrobial activity against Cryptococcus neoformans ATCC 90112 after 48 hrs by broth microdilution method; type: functional; conditions: ATCC 90112, 48 h; how it was run: as §1
Salmonella typhimurium = test: Antimicrobial activity against Salmonella Typhimurium ATCC 14028 after 18 hrs by broth microdilution method; type: functional, Salmonella enterica subsp. enterica serovar Typhimurium; conditions: Salmonella enterica, ATCC 14028, 18 h; how it was run: as §2
Escherichia coli [6] = test: Antimicrobial activity against Escherichia coli ATCC 25922 after 18 hrs by broth microdilution method; type: functional; conditions: ATCC 25922, 18 h; how it was run: as §2
Candida albicans [7] = test: Membrane permeabilizing effect in Candida albicans ATCC 90029 assessed as propidium iodide uptake at 100 uM after 120 mins by flow cytometry; type: functional, organism-based
How it was run: (§3)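 Candida subcultured on Sabouraud agar, diluted in RPMI-1640 to 1 × 10⁵ cells/mL and incubated with peptoid at 30 °C for various times. Propidium iodide (final 10 µg/mL) added, 4 min at 30 °C, then flow cytometry with ≥10,000 events. Read-out is % PI-positive cells, background (no peptoid) subtracted; triplicates, mean ± SD.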

[8] = Toxicity in human RBCs assessed as induction of hemolysis at 100 uM relative to untreated control; type: cell-based; conditions: erythrocyte
How it was run: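 Erythrocytes taken from fresh human blood anticoagulated with citrate-dextrose. A 0.5% (v/v) suspension in 10 mM phosphate buffer pH 7.4 with 139 mM NaCl was incubated with 100 µM cyclopeptoid for 60 min at 37 °C. Reaction stopped with cold buffer, centrifuged at 10,000g for 1 min, and the supernatant collected.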

Candida albicans [9] = test: Membrane permeabilizing effect in Candida albicans ATCC 90029 assessed as propidium iodide uptake at 100 uM after 120 to 240 mins by flow cytometry; type: functional; how it was run: as §3
Staphylococcus aureus [10] = test: Membrane permeabilizing effect in Staphylococcus aureus ATCC 25923 assessed as propidium iodide uptake at 250 uM after 60 mins by flow cytometry; type: functional
How it was run: (§4)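 Log-phase bacteria at 1 × 10⁶ cells/mL in MH broth incubated with peptoid at 37 °C for various times. Propidium iodide (final 10 µg/mL) added, 4 min at 37 °C, then flow cytometry with ≥10,000 events. Read-out is % PI-positive cells, background (no peptoid) subtracted; triplicates, mean ± SD.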

Escherichia coli [11] = test: Membrane permeabilizing effect in Escherichia coli ATCC 25922 assessed as propidium iodide uptake at 250 uM after 180 mins by flow cytometry; type: functional, organism-based; how it was run: as §4
Candida albicans [12] = test: Membrane permeabilizing effect in Candida albicans ATCC 90029 assessed as propidium iodide uptake at 250 uM after 30 to 240 mins by flow cytometry; type: functional, organism-based; how it was run: as §3
[13] = Toxicity in human RBCs assessed as induction of hemolysis at 20 uM relative to untreated control; type: cell-based, Erythrocyte; conditions: red blood cells (RBCs)

| Compound | MIC (Debaryomyces hansenii) [µM] | MIC (Staphylococcus aureus [1]) [µM] | MIC (Candida albicans [2]) [µM] | MIC (Candida albicans [3]) [µM] | MIC (Cryptococcus neoformans [4]) [µM] | MIC (Cryptococcus neoformans [5]) [µM] | MIC (Salmonella typhimurium) [µM] | MIC (Escherichia coli [6]) [µM] | Activity (Candida albicans [7]) | Activity [8] | Activity (Candida albicans [9]) [%] | Activity (Staphylococcus aureus [10]) [%] | Activity (Escherichia coli [11]) | Activity (Candida albicans [12]) | hemolysis at 20 µM [13] [%] |
| --- | --- | --- | --- | --- | --- | --- | --- | --- | --- | --- | --- | --- | --- | --- | --- |
| NCCCCN(CC(=O)O)C(=O)CN(CCCCN)C(=O)CN(Cc1ccccc1)C(=O)CN(CCCCN)C(=O)CN(CCCCN)C(=O)CNCc1ccccc1 | > 1000 | > 1000 | > 1000 | > 1000 | > 1000 | > 1000 | > 1000 | > 1000 |  |  |  |  |  |  |  |
| NCCCCN1CC(=O)N(CCOCc2ccccc2)CC(=O)N(CCOCc2ccccc2)CC(=O)N(CCCCN)CC(=O)N(CCOCc2ccccc2)CC(=O)N(CCOCc2ccccc2)CC1=O |  | 392 (≈ 400 µg/mL) | 196 (≈ 200 µg/mL) | 196 (≈ 200 µg/mL) | 98 (≈ 100 µg/mL) | 196 (≈ 200 µg/mL) | > 792 | 392 (≈ 400 µg/mL) |  |  |  |  |  |  |  |
| NCCCCN(CC(=O)N(CCOCc1ccccc1)CC(=O)N(CCOCc1ccccc1)CC(=O)N(CCCCN)CC(=O)N(CCOCc1ccccc1)CC(=O)O)C(=O)CNCCOCc1ccccc1 |  | > 720 | 360 (≈ 374 µg/mL) | 360 (≈ 374 µg/mL) | 90 (≈ 93.5 µg/mL) | 180 (≈ 187 µg/mL) | 720 (≈ 748 µg/mL) | 360 (≈ 374 µg/mL) |  |  |  |  |  |  |  |
| NCCCCN1CC(=O)N(Cc2ccccc2)CC(=O)N(CCCCN)CC(=O)N(CCCCN)CC(=O)N(Cc2ccccc2)CC(=O)N(CCCCN)CC1=O.O=C(O)C(F)(F)F.O=C(O)C(F)(F)F.O=C(O)C(F)(F)F.O=C(O)C(F)(F)F (cyclo([Nlys][Nlys][Nphe][Nlys][Nlys][Nphe])) | 12 | > 1000 | 12 | 12 | 99 | 47 | > 1000 | 786 | Active | Non-toxic | 50 |  |  |  |  |
| NCCCCN1CC(=O)N(CCCCN)CC(=O)N(CCCCN)CC(=O)N(CCCCN)CC(=O)N(CCCCN)CC(=O)N(CCCCN)CC1=O.O=C(O)C(F)(F)F.O=C(O)C(F)(F)F.O=C(O)C(F)(F)F.O=C(O)C(F)(F)F.O=C(O)C(F)(F)F.O=C(O)C(F)(F)F | 5 | > 1000 | 10 | 5 | > 1000 | > 1000 | > 1000 | > 1000 |  | Non-toxic |  |  |  |  |  |
| NCCCCN1CC(=O)N(CCOCc2ccccc2)CC(=O)N(CCCCN)CC(=O)N(CCOCc2ccccc2)CC(=O)N(CCCCN)CC(=O)N(CCOCc2ccccc2)CC1=O.O=C(O)C(F)(F)F.O=C(O)C(F)(F)F.O=C(O)C(F)(F)F |  | 383 | 184 | 184 | 92 | 184 | > 766 | 383 |  |  |  | >40 | inactive | inactive |  |
| CC[C@H](C)[C@H](NC(=O)CN)C(=O)NCC(=O)N[C@@H](C)C(=O)N[C@H](C(=O)N[C@@H](CC(C)C)C(=O)N[C@@H](CCCCN)C(=O)N[C@H](C(=O)N[C@@H](CC(C)C)C(=O)N[C@H](C(=O)N[C@H](C(=O)NCC(=O)N[C@@H](CC(C)C)C(=O)N1CCC[C@H]1C(=O)N[C@@H](C)C(=O)N[C@@H](CC(C)C)C(=O)N[C@H](C(=O)N[C@@H](CO)C(=O)N[C@@H](Cc1c[nH]c2ccccc12)C(=O)N[C@H](C(=O)N[C@@H](CCCCN)C(=O)N[C@@H](CCCNC(=N)N)C(=O)N[C@@H](CCCCN)C(=O)N[C@@H](CCCNC(=N)N)C(=O)N[C@@H](CCC(N)=O)C(=O)N[C@@H](CCC(N)=O)C(N)=O)[C@@H](C)CC)[C@@H](C)CC)[C@@H](C)O)[C@@H](C)O)C(C)C)C(C)C [MELITTIN] |  |  |  |  |  |  |  |  |  |  |  |  |  |  | > 90 |
| O=C1CN(Cc2ccccc2)C(=O)CN(Cc2ccccc2)C(=O)CN(Cc2ccccc2)C(=O)CN(Cc2ccccc2)C(=O)CN(Cc2ccccc2)C(=O)CN1Cc1ccccc1 |  | > 1000 | > 1000 | > 1000 | > 1000 | > 1000 | > 1000 | > 1000 |  |  |  |  |  |  |  |

Continued, in another order:

| MIC (Debaryomyces hansenii) [µM] | MIC (Staphylococcus aureus [1]) [µM] | MIC (Candida albicans [2]) [µM] | MIC (Candida albicans [3]) [µM] | MIC (Cryptococcus neoformans [4]) [µM] | MIC (Cryptococcus neoformans [5]) [µM] | MIC (Salmonella typhimurium) [µM] | MIC (Escherichia coli [6]) [µM] | Compound | Activity (Candida albicans [7]) | Activity [8] | Activity (Candida albicans [9]) [%] | Activity (Staphylococcus aureus [10]) [%] | Activity (Escherichia coli [11]) | Activity (Candida albicans [12]) | hemolysis at 20 µM [13] [%] |
| --- | --- | --- | --- | --- | --- | --- | --- | --- | --- | --- | --- | --- | --- | --- | --- |
| > 1000 | > 1000 | > 1000 | 500 (≈ 394 µg/mL) | > 1000 | > 1000 | > 1000 | > 1000 | NCCCCNCC(=O)N(CCCCN)CC(=O)N(CCCCN)CC(=O)N(CCCCN)CC(=O)N(CCCCN)CC(=O)N(CCCCN)CC(=O)O |  |  |  |  |  |  |  |
|  | > 1000 | > 1000 | > 1000 | 788 (≈ 680 µg/mL) | > 1000 | > 1000 | > 1000 | NCCCCN(CC(=O)N(CC(=O)N(CC(=O)N(CCCCN)CC(=O)N(CC(=O)O)Cc1ccccc1)Cc1ccccc1)Cc1ccccc1)C(=O)CNCc1ccccc1 (H-[Nphe][Nlys][Nphe][Nphe][Nlys][Nphe]-OH) |  |  |  |  |  |  |  |
|  | > 1000 | > 1000 | > 1000 | > 1000 | > 1000 | > 1000 | > 1000 | O=C1CN(CCOCc2ccccc2)C(=O)CN(CCOCc2ccccc2)C(=O)CN(CCOCc2ccccc2)C(=O)CN(CCOCc2ccccc2)C(=O)CN(CCOCc2ccccc2)C(=O)CN1CCOCc1ccccc1 |  |  |  |  |  |  |  |
|  | 465 (≈ 393 µg/mL) | 465 (≈ 393 µg/mL) | 232 (≈ 196 µg/mL) | 116 (≈ 98 µg/mL) | 232 (≈ 196 µg/mL) | 465 (≈ 393 µg/mL) | 465 (≈ 393 µg/mL) | NCCCCN1CC(=O)N(Cc2ccccc2)CC(=O)N(Cc2ccccc2)CC(=O)N(CCCCN)CC(=O)N(Cc2ccccc2)CC(=O)N(Cc2ccccc2)CC1=O (cyclo([Nlys][Nphe][Nphe][Nlys][Nphe][Nphe])) |  |  |  |  |  |  |  |
